Assay results taken from ChEMBL document CHEMBL4321814, “Design of Gallinamide A Analogs as Potent Inhibitors of the Cysteine Proteases Human Cathepsin L and Trypanosoma cruzi Cruzain” (J Med Chem, 2019).
The source made the active and inactive calls. The rule behind the calls is not given here.

Columns and labels:
[1] = molecular target: Procathepsin L (Homo sapiens) (UniProt P07711); assay: Inhibition of human cathepsin L assessed as Kinact /Ki ratio using fluorogenic substrate cbz-FR-AMC monitored for 90 to 120 mins by spectrophotometry
Sequence of Procathepsin L (Homo sapiens) (P07711 114-333 limits assumed): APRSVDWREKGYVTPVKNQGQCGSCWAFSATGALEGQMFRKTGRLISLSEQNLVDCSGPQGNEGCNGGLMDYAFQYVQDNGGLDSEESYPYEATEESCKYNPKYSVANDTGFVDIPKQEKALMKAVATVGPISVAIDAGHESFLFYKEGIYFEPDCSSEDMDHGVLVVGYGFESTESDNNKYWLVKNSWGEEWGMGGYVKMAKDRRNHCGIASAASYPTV
Method in brief: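 Continuous kinetic assay with 0.5 ng/mL final cathepsin L and 10 μM Z-FR-AMC, with DMSO below 6%. Inhibitors were a 3-fold, 11-point series from […] to 1.0 μM. Substrate and inhibitor were combined and enzyme was added to start the reaction. AMC release was read for 2 h and converted via an AMC standard curve. Progress curves were fitted to a six-parameter covalent inhibition model (k_inact, association/dissociation constants).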

[2] = molecular target: Procathepsin L (Homo sapiens) (UniProt P07711); assay: Irreversible inhibition of human cathepsin L assessed as residual enzyme activity using fluorogenic substrate cbz-FR-AMC incubated for 30 mins followed by 100 fold dilution and measured after 2 hrs by spectrophotometry
[3] = molecular target: Procathepsin L (Homo sapiens) (UniProt P07711); assay: Irreversible inhibition of human cathepsin L assessed as residual enzyme activity using fluorogenic substrate cbz-FR-AMC incubated for 30 mins followed by 100 fold dilution and measured after 1 hrs by spectrophotometry
Trypanosoma cruzi = assay type: functional; conditions: C2C12, 72 h, read-out: LD50 (the source's name)
Cruzipain = Cruzipain (Trypanosoma cruzi, UniProt P25779); assay: Inhibition of recombinant Trypanosoma cruzi Cruzain expressed in Pichia pastoris using Z-Phe-Arg-AMC substrate incubated for 30 mins by fluorescence based assay
Sequence of Cruzipain (P25779 whole entry): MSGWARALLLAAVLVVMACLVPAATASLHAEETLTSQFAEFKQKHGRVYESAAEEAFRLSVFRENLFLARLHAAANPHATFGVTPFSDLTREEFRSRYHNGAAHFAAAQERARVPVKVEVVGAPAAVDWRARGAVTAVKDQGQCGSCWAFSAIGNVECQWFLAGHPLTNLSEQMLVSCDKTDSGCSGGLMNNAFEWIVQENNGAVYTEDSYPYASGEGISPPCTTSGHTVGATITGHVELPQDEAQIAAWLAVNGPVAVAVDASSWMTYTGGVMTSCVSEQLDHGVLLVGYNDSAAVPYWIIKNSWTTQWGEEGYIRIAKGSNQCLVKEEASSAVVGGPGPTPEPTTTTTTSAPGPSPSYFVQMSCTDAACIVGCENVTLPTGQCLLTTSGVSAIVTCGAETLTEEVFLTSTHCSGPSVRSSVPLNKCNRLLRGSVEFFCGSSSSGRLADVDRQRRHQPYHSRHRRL

[4] = Cytotoxicity in mouse C2C12 cells assessed as reduction in cell viability incubated for 3 days; assay type: cell-based; conditions: read-out: LD50
[5] = molecular target: Procathepsin L (Homo sapiens) (UniProt P07711); assay: Reversible inhibition of human cathepsin L assessed as residual enzyme activity using fluorogenic substrate cbz-FR-AMC incubated for 30 mins followed by 100 fold dilution and measured after 1 hrs by spectrophotometry
[6] = molecular target: Procathepsin L (Homo sapiens) (UniProt P07711); assay: Irreversible inhibition of human cathepsin L assessed as reduction in enzyme activity using fluorogenic substrate cbz-FR-AMC incubated for 30 mins followed by 100 fold dilution and measured after 2 hrs by spectrophotometry
Method in brief: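 Preincubation-dilution: cathepsin L at 100-fold final assay concentration incubated 30 min with inhibitor at 10-fold its IC₅₀. Then diluted 100-fold into assay buffer with 10 μM Z-FR-AMC, giving standard enzyme level and 0.1× IC₅₀ inhibitor. AMC fluorescence read continuously in kinetic mode for 2 h and activity compared with vehicle control.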

Row | SMILES | Ratio [1] | Activity [2] | inhibition [3] | LC50 (Trypanosoma cruzi) | IC50 (Cruzipain) | CC50 at 72 h [4] | Activity [5] | inhibition [6]
1 | CC[C@H](C)[C@@H](C(=O)O[C@@H](CC(C)C)C(=O)N[C@@H](CC(C)C)C(=O)N[C@@H](C)/C=C/C(=O)N1C(=O)C=C(OC)[C@@H]1C)N(C)C [GALLINAMIDE A] | 901 ×10³ /M/s | 5% | Active | 14.7 nM | 0.26 nM | > 10000 nM | – | –
2 | C#CCCCCOC1=CC(=O)N(C(=O)/C=C/[C@H](C)NC(=O)[C@H](CC(C)C)NC(=O)[C@H](CC(C)C)OC(=O)[C@H]([C@@H](C)CC)N(C)C)[C@@H]1C | – | – | – | 17 nM | 0.47 nM | > 10000 nM | – | –
3 | CC[C@H](C)[C@@H](C(=O)O[C@@H](CC(C)C)C(=O)N[C@@H](CC(C)C)C(=O)N[C@H](/C=C/C(=O)N1C(=O)C=C(OC)[C@H]1Cc1ccccc1)Cc1ccccc1)N(C)C | 1030 ×10³ /M/s | – | – | 33.3 nM | 1.07 nM | > 10000 nM | – | –
4 | COC1=CC(=O)N(C(=O)/C=C/[C@H](C)NC(=O)[C@H](CC(C)C)NC(=O)[C@H](CC(C)C)OC(=O)[C@H](C(C)C)N(C)C)[C@H]1C | 487 ×10³ /M/s | – | – | 12.9 nM | 2.89 nM | > 10000 nM | – | –
5 | CC[C@H](C)[C@@H](C(=O)O[C@@H](CC(C)C)C(=O)N[C@@H](CC(C)C)C(=O)N[C@H](/C=C/C(=O)N1C(=O)C=C(OC)[C@@H]1C)Cc1ccccc1)N(C)C | – | – | – | 35.8 nM | 0.84 nM | > 10000 nM | – | –
6 | COC1=CC(=O)N(C(=O)/C=C/[C@H](Cc2ccccc2)NC(=O)[C@H](CC(C)C)NC(=O)[C@H](CC(C)C)OC(=O)[C@H](C(C)C)N(C)C)[C@H]1CC(C)C | 1780 ×10³ /M/s | – | – | 16.4 nM | 0.25 nM | > 10000 nM | – | –
7 | CC[C@H](C)[C@@H](C(=O)O[C@@H](CC(C)C)C(=O)N[C@@H](CC(C)C)C(=O)N[C@@H](C)CCC(=O)N1C(=O)C=C(OC)[C@@H]1C)N(C)C | – | – | – | – | – | – | 75% | –
8 | CC[C@H](C)[C@@H](C(=O)O[C@@H](CC(C)C)C(=O)N[C@@H](CC(C)C)C(=O)N[C@@H](C)/C=C/C(=O)N1C(=O)C=C(OC)[C@@H]1Cc1ccccc1)N(C)C | – | – | – | 19.1 nM | 0.76 nM | > 10000 nM | – | –
9 | CC(C)CCNC(=O)[C@H](CC(C)C)NC(=O)[C@H]1O[C@@H]1C(=O)O | – | – | – | – | – | – | – | Active
10 | CC[C@H](C)[C@@H](C(=O)O[C@@H](CC(C)C)C(=O)N[C@@H](CC(C)C)C(=O)N[C@@H](/C=C/C(=O)N1C(=O)C=C(OC)[C@H]1Cc1ccccc1)Cc1ccccc1)N(C)C | 23.9 ×10³ /M/s | – | – | 537 nM | 37.1 nM | > 10000 nM | – | –
11 | CC[C@H](C)[C@@H](C(=O)O[C@@H](CC(C)C)C(=O)N[C@@H](CC(C)C)C(=O)N[C@H](/C=C/C(=O)N1C(=O)C=C(OC)[C@@H]1CC(C)C)Cc1ccccc1)N(C)C | – | – | – | 61.8 nM | 1.08 nM | > 10000 nM | – | –
12 | O=C(Cn1ccnc1[N+](=O)[O-])NCc1ccccc1 [BENZNIDAZOLE] | – | – | – | 1500 nM | – | – | – | –
13 | COC1=CC(=O)N(C(=O)/C=C/[C@H](Cc2ccccc2)NC(=O)[C@H](CC(C)C)NC(=O)[C@H](CC(C)C)OC(=O)[C@H](Cc2ccccc2)N(C)C)[C@@H]1Cc1ccccc1 | 1390 ×10³ /M/s | – | – | > 10000 nM | 3.69 nM | > 10000 nM | – | –
14 | CC[C@H](C)[C@@H](C(=O)O[C@@H](CC(C)C)C(=O)N[C@@H](CC(C)C)C(=O)N[C@@H](C)/C=C/C(=O)N1C(=O)C=C(OC)[C@@H]1CC(C)C)N(C)C | 2510 ×10³ /M/s | – | – | 5.1 nM | 0.49 nM | > 10000 nM | – | –
15 | CC[C@H](C)[C@@H](C(=O)O[C@@H](CC(C)C)C(=O)N[C@@H](CC(C)C)C(=O)N[C@H](/C=C/C(=O)N1C(=O)C=C(OC)[C@@H]1Cc1ccccc1)Cc1ccccc1)N(C)C | 719 ×10³ /M/s | – | – | 33.8 nM | 1.15 nM | > 10000 nM | – | –
16 | COC1=CC(=O)N(C(=O)/C=C/[C@H](Cc2ccccc2)NC(=O)[C@H](CC(C)C)NC(=O)[C@H](CC(C)C)OC(=O)[C@H](Cc2ccccc2)N(C)C)[C@H]1C | 819 ×10³ /M/s | – | – | 60.3 nM | 1.2 nM | > 10000 nM | – | –
17 | COC1=CC(=O)N(C(=O)/C=C/[C@H](C)NC(=O)[C@H](CC(C)C)NC(=O)[C@H](CC(C)C)OC(=O)[C@H](Cc2ccccc2)N(C)C)[C@H]1Cc1ccccc1 | 3480 ×10³ /M/s | – | – | 18.6 nM | 0.73 nM | > 10000 nM | – | –
18 | COC1=CC(=O)N(C(=O)/C=C/[C@H](Cc2ccccc2)NC(=O)[C@H](CC(C)C)NC(=O)[C@H](CC(C)C)OC(=O)[C@H](Cc2ccccc2)N(C)C)[C@H]1Cc1ccccc1 | 1060 ×10³ /M/s | – | – | > 10000 nM | 1.35 nM | > 10000 nM | – | –
19 | CC[C@H](C)[C@@H](C(=O)O[C@@H](CC(C)C)C(=O)N[C@@H](CC(C)C)C(=O)N[C@@H](/C=C/C(=O)N1C(=O)C=C(OC)[C@@H]1Cc1ccccc1)Cc1ccccc1)N(C)C | 6.9 ×10³ /M/s | – | – | 1080 nM | 81 nM | > 10000 nM | – | –
